# The list is not random: actives were taken first. Their share in the collection is about 1.8%.
# M5 ag: agonists of human muscarinic M5 receptor (CHRM5); P08912; CHO-K1 hM5 cells, Fluo-8 calcium fluorescence; 0% DMSO wells, 100% maximal acetylcholine response; activation, % at 3 µM; 360,000 tested, 0.19% active; AID 624037;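 active = activation above the run's mean over test compounds plus 3 SD, cut at about 23% in these data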;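 also: signal is peak over basal fluorescence ratio across the kinetic read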
# M5 antag: CHRM5 antagonism in calcium assay. AID 624040. P08912. 360,000 tested, 0.59% active. CHO-hM5 cells, Fluo-8 calcium fluorescence, ACh EC80. inhibition, % at 3 µM;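 active = inhibition above a per-plate cutoff, the mean of that plate's test compounds plus 3 SD, cut at about 27% in these data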;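 also: 0% = acetylcholine EC80 with DMSO and 100% = DMSO without agonist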
# CHRM4 PAM: CHRM4 positive allosteric modulation | 360,000 tested, 0.4% active | CHO-K1 hM4/Gqi5, Fluo-8 calcium fluorescence, ACh EC20; 0% = ACh EC20, 100% = maximal ACh | AID 624126 | P08173 | activation, % at 3 µM;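 active = activation above its plate's cutoff, the mean activation of sample wells plus 3 SD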
# Target sequence (P08173 whole entry, looked up): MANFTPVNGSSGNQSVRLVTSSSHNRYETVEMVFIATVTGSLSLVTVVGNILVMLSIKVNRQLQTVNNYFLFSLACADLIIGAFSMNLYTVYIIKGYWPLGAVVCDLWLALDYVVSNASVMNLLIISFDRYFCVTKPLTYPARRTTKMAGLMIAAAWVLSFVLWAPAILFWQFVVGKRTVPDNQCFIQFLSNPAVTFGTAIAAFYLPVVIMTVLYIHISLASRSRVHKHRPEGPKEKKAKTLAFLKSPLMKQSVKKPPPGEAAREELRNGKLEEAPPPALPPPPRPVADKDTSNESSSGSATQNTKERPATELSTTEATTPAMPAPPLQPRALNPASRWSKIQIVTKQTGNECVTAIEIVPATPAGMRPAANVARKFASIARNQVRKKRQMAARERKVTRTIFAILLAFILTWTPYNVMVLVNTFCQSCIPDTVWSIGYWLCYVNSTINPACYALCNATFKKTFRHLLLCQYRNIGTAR
# CHRM4 antagonist: CHRM4 antagonism in calcium assay | P08173 | 360,000 tested, 0.73% active | inhibition, % at 3 µM | CHO-hM4 cells, ACh EC80, Fluo-8 calcium fluorescence;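 active = inhibition above its plate's cutoff, the mean inhibition of sample wells plus 3 SD, cut at about 27% in these data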;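 also: 0% = acetylcholine EC80 with DMSO and 100% = DMSO without agonist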
# CHRM5 PAM: positive allosteric modulators of human muscarinic M5 receptor | P08912 | CHO-K1 hM5, Fluo-8 calcium, ACh EC20 PAM; 0% = ACh EC20, 100% = ACh EC100 | activation, % at 3 µM | 360,000 tested, 0.3% active;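 active = activation above the run cutoff, the mean activation of all test compounds plus 3 SD, cut at about 18% in these data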
#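 System – CHO-K1 hM5 cells · Compound – 3 µM, single dose · Incubation – compound preincubation 140 s before EC20 acetylcholine addition · Technique – Fluo-8 calcium fluorescence · Measure – Max/basal fluorescence ratio as % of EC20–EC100 ACh window · Benchmarks – low control EC20 acetylcholine (0%), high control EC100 acetylcholine (100%) · Replication – singlicate, one well per test compound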
# CHRM4 agonist: agonists of human muscarinic M4 receptor (CHRM4); P08173; CHO-K1 hM4/Gqi5, Fluo-8 calcium fluorescence; vehicle 0%, full acetylcholine response 100%; activation, % at 3 µM; 360,000 tested, 0.14% active; AID 624127;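 active = activation above the run mean over all test wells plus 3 SD, cut at about 32% in these data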;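 also: peak over basal fluorescence ratio per well then scaled between controls; 0% = DMSO wells and 100% = acetylcholine at EC100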
# The depositor's hits bear a star.
SMILES,M5 ag,M5 antag,CHRM4 PAM,CHRM4 antagonist,CHRM5 PAM,CHRM4 agonist
CCOc1ccccc1N(CC(=O)NCCSc1ccccn1)S(=O)(=O)c1ccccc1,0.6,26.4,13.2,10.6,9.8,32.5*
CN(c1ccccc1)S(=O)(=O)c1cccc(NC(=O)c2cccc(C#N)c2)c1,5.9,32.9*,-12.1,8.5,-16.4,20.1
O=C(N/N=C/c1c(Nc2cccc(C(F)(F)F)c2)nc2ccccn2c1=O)c1ccccc1[N+](=O)[O-],2.6,-4.2,1.3,-8.7,3.3,-0.1
Oc1ccccc1/C=N/Nc1nc2ccccc2o1,-4.1,-5.2,-4.6,-17.5,-4.0,2.1
CN(CC(=O)Nc1ccc(N2CCOCC2)cc1)C(=O)Cc1ccccc1,4.7,3.9,0.3,4.5,3.8,-0.5
CCCN(C#N)c1nc(NCC)nc(NC(C)C)n1,8.9,53.2*,10.2,-1.6,-0.6,-0.5
CN(C1CCCCC1)S(=O)(=O)c1ccc2c(c1)c(=O)c(C(=O)NCCCN1CCCC1)cn2C,-2.4,4.2,-15.8,26.7*,-4.2,0.0
COC(=O)c1cc(=O)c2c(ccc3oc(=O)ccc32)[nH]1,0.2,-7.5,-6.8,8.5,-0.5,0.3
CN(/N=C/c1ccc(-c2ccc([N+](=O)[O-])cc2)o1)c1ccccc1,33.6*,25.0,-10.4,10.0,-3.7,16.2
COC(=O)c1c(C)oc(C)c1S(=O)(=O)N1CCOCC1,1.3,-5.5,7.2,-3.7,8.0,0.8
O=C(Nc1c[nH]c(=O)[nH]c1=O)c1cccc([N+](=O)[O-])c1,4.2,-15.8,-6.6,-7.4,21.7*,0.5
CSC[C@H]1CN(c2ccc(Br)cc2)C(=O)[C@@H]1CC(=O)Nc1ccc(Br)cc1,0.3,-4.7,2.6,-15.6,4.1,0.7
CC1CC(OC(=O)C(O)c2ccccc2)CC(C)(C)N1C (stereo unspecified),-2.0,88.3*,-16.5,40.8*,-19.2,-0.1
CCC(=O)N(CC)c1nc(-c2ccc(OC)cc2)cs1,4.4,8.0,-22.3,9.3,-6.8,59.4*
Nc1c(C(=O)O)sc2nc(-c3ccccc3)cc(-c3ccc(Cl)cc3)c12,0.8,14.3,-11.0,-2.8,-1.6,-0.6
Cc1cc(C(=O)CN2C(=O)CCC2=O)c(C)n1Cc1ccccc1,3.9,-8.6,18.1*,-12.0,17.4,4.0
COc1ccc(S(=O)(=O)N2CCCOC2CNC(=O)C(=O)NC2CCCC2)cc1 (stereo unspecified),1.1,-18.1,9.6,-16.8,29.6*,3.4
COC(=O)c1cnn(-c2ccccc2)c1/C=N/NC(=S)Nc1ccccc1,-0.2,-2.2,0.9,-8.0,7.2,0.4
CCCC1(C(=O)OCC)NC(c2cc(OC)c(OC)c(OC)c2)C2C(=O)N(CC)C(=O)C21 (stereo unspecified),1.2,-4.7,34.7*,-2.7,-1.4,1.8
CC(Oc1ccccc1)c1nnc(SCC(=O)NC2CC2)n1C (stereo unspecified),-3.6,3.1,20.4*,1.0,-7.1,1.6
CSCCC(NC(=O)OC(C)(C)C)C(=O)NC(CC(C)C)C(N)=O (stereo unspecified),1.7,3.0,35.8*,3.0,11.3,3.0
Cc1ccc(-c2ccc3c(c2)O[C@H](CN(C)C(=O)Nc2ccc(C(F)(F)F)cc2)[C@H](C)CN([C@H](C)CO)S3(=O)=O)cc1,3.2,-0.8,2.6,-10.4,-4.8,0.4
CCCS(=O)(=O)NC(=O)C1(C)CCCN(C(=O)c2c(C)noc2C)C1 (stereo unspecified),0.0,5.4,-1.4,3.4,-5.8,-0.2
CN(C)c1ccc(CNC(=O)CN(C)S(=O)(=O)c2ccc3c(c2)c(=O)n(C)c(=O)n3C)cc1,-4.0,-12.6,16.7*,-0.2,9.7,0.7
O=C(COC(=O)CCC(=O)c1cccs1)Nc1cccc(F)c1,4.0,-1.2,-2.1,0.4,-1.2,4.3
